From ChEMBL document CHEMBL1131161 (J Med Chem, 1998)
pEC50, pIC50, pKi: −log10 of the molar value.

Tests used:
Progesterone receptor [1] = biological target: T1, Progesterone receptor (Homo sapiens, UniProt P06401); assay: Effective concentration (EC50) against human progesterone receptor expressed in CV-1 cell; type: functional, cell-based
T1 sequence (P06401 whole entry): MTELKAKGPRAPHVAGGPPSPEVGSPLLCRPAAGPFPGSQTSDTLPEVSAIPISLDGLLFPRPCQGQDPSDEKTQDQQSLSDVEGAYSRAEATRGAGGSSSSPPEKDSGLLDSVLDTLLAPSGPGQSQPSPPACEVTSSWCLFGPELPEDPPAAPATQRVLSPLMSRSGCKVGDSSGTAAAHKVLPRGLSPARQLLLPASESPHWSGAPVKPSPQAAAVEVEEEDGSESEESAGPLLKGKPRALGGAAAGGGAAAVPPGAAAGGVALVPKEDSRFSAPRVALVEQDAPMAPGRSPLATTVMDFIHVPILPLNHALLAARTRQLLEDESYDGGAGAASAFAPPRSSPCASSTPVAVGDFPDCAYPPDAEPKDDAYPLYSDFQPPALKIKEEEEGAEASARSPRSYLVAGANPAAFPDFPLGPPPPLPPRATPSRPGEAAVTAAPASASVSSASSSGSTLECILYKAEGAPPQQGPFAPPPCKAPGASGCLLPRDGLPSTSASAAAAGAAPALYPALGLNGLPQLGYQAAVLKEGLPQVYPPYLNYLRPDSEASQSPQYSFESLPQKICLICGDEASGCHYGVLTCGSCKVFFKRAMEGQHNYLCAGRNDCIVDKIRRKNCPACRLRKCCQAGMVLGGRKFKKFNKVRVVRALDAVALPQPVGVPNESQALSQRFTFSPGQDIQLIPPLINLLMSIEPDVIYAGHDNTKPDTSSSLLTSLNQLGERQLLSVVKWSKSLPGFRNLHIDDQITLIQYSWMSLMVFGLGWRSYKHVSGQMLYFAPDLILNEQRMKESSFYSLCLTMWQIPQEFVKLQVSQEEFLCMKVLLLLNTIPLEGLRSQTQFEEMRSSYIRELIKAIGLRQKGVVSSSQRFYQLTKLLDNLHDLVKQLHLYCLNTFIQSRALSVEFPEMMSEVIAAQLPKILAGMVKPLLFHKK

Androgen receptor [2] = biological target: T2, Androgen receptor (Homo sapiens, UniProt P10275); assay: Inhibitory activity (IC50) against human androgen receptor expressed in CV-1 cells; type: cell-based
T2 sequence (P10275 whole entry): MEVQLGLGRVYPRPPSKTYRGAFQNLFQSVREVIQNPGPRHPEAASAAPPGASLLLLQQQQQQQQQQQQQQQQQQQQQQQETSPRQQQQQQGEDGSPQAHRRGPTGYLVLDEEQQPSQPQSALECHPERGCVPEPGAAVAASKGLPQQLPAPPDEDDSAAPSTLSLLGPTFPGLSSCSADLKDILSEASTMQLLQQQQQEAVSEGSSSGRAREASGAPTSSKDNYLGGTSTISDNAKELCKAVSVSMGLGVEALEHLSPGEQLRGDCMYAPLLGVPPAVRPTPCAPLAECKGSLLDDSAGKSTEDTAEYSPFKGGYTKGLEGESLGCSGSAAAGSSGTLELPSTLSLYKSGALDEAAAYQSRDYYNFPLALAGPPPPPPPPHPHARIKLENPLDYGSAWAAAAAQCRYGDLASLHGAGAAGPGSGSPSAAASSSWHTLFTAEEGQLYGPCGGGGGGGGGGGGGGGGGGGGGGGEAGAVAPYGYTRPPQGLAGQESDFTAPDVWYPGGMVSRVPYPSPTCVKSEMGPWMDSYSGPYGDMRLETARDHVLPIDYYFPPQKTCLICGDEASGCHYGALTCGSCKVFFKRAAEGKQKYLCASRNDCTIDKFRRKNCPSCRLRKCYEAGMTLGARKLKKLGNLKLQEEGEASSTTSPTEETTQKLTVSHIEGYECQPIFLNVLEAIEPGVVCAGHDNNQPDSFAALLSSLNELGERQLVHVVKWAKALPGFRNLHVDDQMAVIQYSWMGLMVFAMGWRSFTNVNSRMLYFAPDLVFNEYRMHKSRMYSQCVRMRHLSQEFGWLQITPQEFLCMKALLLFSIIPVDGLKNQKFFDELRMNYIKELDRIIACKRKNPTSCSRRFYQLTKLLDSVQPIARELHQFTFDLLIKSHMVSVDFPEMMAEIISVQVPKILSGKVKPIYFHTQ
In short: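 Cotransfection assays in CV-1 cells with a luciferase reporter, read as normalized LUC expression. In antagonist mode, the reference agonists were DHT for hAR, dexamethasone for hGR and aldosterone for hMR. Antagonist efficacy was expressed as the percent of maximal inhibition of the agonist. Values are means of at least three separate experiments in triplicate, or of two experiments.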

CV-1 = assay: Inhibitory concentration in CV-1 cell; type: functional, cell-based, Cercopithecidae; settings: Chlorocebus aethiops
Progesterone receptor [3] = biological target: T1, Progesterone receptor; assay: Binding affinity against human progesterone receptor
Androgen receptor [4] = biological target: T2, Androgen receptor

pEC50 (Progesterone receptor [1]) | pIC50 (Androgen receptor [2]) | pIC50 (CV-1) | pKi (Progesterone receptor [3]) | SMILES | pIC50 (Androgen receptor [4])
7.83 | 5.80 | < 5.00 | 8.82 | CC1=CC(C)(C)Nc2ccc3c(c21)/C(=C/c1cc(F)ccc1F)Oc1ccccc1-3 | –
7.83 | 6.04 | < 5.00 | 8.44 | CC1=CC(C)(C)Nc2ccc3c(c21)/C(=C/c1ccc(F)c(F)c1)Oc1ccccc1-3 | –

SMILES | pEC50 (Progesterone receptor [1]) | pIC50 (Androgen receptor [2]) | pIC50 (CV-1) | pKi (Progesterone receptor [3]) | pIC50 (Androgen receptor [4])
CC1=CC(C)(C)Nc2ccc3c(c21)/C(=C/c1ccccc1C)Oc1ccccc1-3 | 8.24 | – | < 5.00 | 9.18 | 5.97
